Compounds with a hit are over-represented: about 2.8% of the library has one in this group of screens.
ASAP1 GAP inh – inhibitors of human ASAP1 ArfGAP activity, primary screen, biochemical, fluorescence polarization; Arf-GAP with SH3 domain, ANK repeat and PH domain-containing protein 1 (Homo sapiens), …; ASAP1-stimulated ARF1 GTP hydrolysis, GDP FP detection; inhibition, % at 16.5 µM; 360,000 tested, 0.19% active; in the data active means inhibition above about 25%;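 further: 0% = vehicle with enzyme and substrate and 100% = no enzyme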
pPAFAH inh – pPAFAH enzyme inhibitors, primary screen, biochemical, fluorescence polarization, human. Platelet-activating factor acetylhydrolase (Homo sapiens), Q13093. inhibition, % at 3.39 µM. recombinant pPAFAH, FP-rhodamine probe fluorescence polarization. 330,000 tested, 1.5% active;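 active means inhibition above the mean inhibition across the screen plus 3 SD, cut at about 25% in these data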;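 further: inhibitors block binding of the rhodamine activity-based probe so polarization drops; 0% = enzyme with DMSO and 100% = wells lacking pPAFAH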
PAFAH1B3 inh – PAFAH1B3 enzyme inhibitors, primary screen, biochemical, fluorescence polarization, human. Platelet-activating factor acetylhydrolase IB subunit alpha1 (Homo sapiens), Q15102. 340,000 tested, 0.28% active. recombinant PAFAH1B3, FP-rhodamine probe. inhibition, % at 3.39 µM;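 active means inhibition above the screen-wide average of all tested compounds plus 3 SD, cut at about 25% in these data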;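 further: 0% = enzyme with DMSO only and 100% = wells lacking PAFAH1B3 protein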
ARFGAP1 inhibitor – inhibitors of rat ARFGAP1 GAP activity, primary screen, biochemical, fluorescence polarization, GDP tracer; ADP-ribosylation factor GTPase-activating protein 1 (Rattus norvegicus), Q62848; Arfgap1-stimulated ARF1 GTP hydrolysis, GDP FP detection; inhibition, % at 16.5 µM; 360,000 tested, 0.26% active;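 active means inhibition above a per-plate limit, mean inhibition of low control wells plus 3 SD, cut at about 25% in these data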;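 further: 0% = DMSO wells with enzyme and 100% = wells lacking Arfgap1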
Target sequence (Q62848 1-136 limits assumed): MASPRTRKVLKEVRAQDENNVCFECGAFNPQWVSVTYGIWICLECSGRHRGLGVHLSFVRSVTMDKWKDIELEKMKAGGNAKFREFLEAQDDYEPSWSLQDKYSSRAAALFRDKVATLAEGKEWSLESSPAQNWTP
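Replicates: Single well per compound | Assay system: Truncated rat Arfgap1 GAP domain | Control set: No-Arfgap1 wells (100%) versus DMSO full-reaction wells (0%) | Times: Enzyme reaction 120 min at 25 °C after 20 min preincubation | Reagent: Human ARF1(Δ1-17)-GTP substrate | Measured by: Tracer-displacement fluorescence polarization with EDTA stop, 620/688 nm | Measure: Percent inhibition of Arfgap1-stimulated GTP hydrolysis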
PAFAH2 inh – PAFAH2 enzyme inhibitors, primary screen, biochemical, fluorescence polarization, human. 340,000 tested, 0.99% active. AID 492956, 2010. Platelet-activating factor acetylhydrolase 2, cytoplasmic (Homo sapiens), Q99487. recombinant PAFAH2, FP-rhodamine activity probe. inhibition, % at 3.39 µM;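 active means inhibition above the mean over all tested compounds plus 3 SD, cut at about 30% in these data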;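 further: inhibitors block probe labeling of enzyme so polarization drops; 0% = enzyme with DMSO and 100% = wells lacking PAFAH2 protein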
PAFAH1B2 FP inh – PAFAH1B2 enzyme inhibitors, primary screen, biochemical, fluorescence polarization, human | Platelet-activating factor acetylhydrolase IB subunit alpha2 (Homo sapiens), P68402 | recombinant PAFAH1B2, FP-rhodamine activity probe | inhibition, % at 3.39 µM | 340,000 tested, 1.2% active;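 active means inhibition above the mean of all tested compounds plus 3 SD, cut at about 24% in these data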;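 further: 0% = enzyme with DMSO and 100% = wells lacking PAFAH1B2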
PAFAH1B3 conf FP – PAFAH1B3 enzyme inhibitors, confirmation, biochemical, fluorescence polarization, human. shares compounds with PAFAH1B3 inh. recombinant PAFAH1B3, FP-Rh activity-based probe. inhibition, % at 3.39 µM. 390 tested, 30% active. AID 493032, 2011;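 active means average inhibition over triplicate runs above the hit cutoff set in the earlier primary screen, cut at about 25% in these data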;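 further: 0% = enzyme with DMSO and 100% = wells lacking PAFAH1B3 protein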
ASAP1 GAP conf – ASAP1 GAP activity inhibitors, confirmation, biochemical, fluorescence polarization, human, triplicate | shares compounds with ASAP1 GAP inh | AID 624431, 2012 | inhibition, % at 16.5 µM | ASAP1-stimulated Arf1 GTPase, GDP fluorescence polarization | 620 tested, 37% active;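 active means mean inhibition over triplicates exceeds the hit threshold derived for the earlier primary screening run, cut at about 25% in these data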
ARFGAP1 confirm – ARFGAP1 inhibitor hit confirmation, biochemical, fluorescence polarization, triplicate; shares compounds with ARFGAP1 inhibitor; ARFGAP1-stimulated ARF1 GTP hydrolysis, GDP tracer FP; inhibition, % at 16.5 µM; 890 tested, 30% active;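 active means average inhibition over triplicates above the hit cutoff set in the earlier primary screen, cut at about 25% in these data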;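 further: 0% = Arfgap1 plus ARF1-GTP with DMSO and 100% = wells lacking Arfgap1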
Target sequence (Q62848 whole entry, looked up): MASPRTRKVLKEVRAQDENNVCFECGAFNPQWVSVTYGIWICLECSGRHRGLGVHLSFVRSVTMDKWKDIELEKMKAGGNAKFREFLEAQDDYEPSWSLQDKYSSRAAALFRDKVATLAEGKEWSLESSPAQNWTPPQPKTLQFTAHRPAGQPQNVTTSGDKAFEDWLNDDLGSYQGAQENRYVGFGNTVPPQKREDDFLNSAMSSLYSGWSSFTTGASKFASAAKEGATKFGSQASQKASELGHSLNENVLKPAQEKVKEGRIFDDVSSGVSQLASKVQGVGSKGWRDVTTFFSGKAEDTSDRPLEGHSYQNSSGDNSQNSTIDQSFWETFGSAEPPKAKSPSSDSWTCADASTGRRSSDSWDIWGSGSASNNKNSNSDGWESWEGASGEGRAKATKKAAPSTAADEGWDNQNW
Active calls of the source: *; · = not tested or not shown.

SMILES	ASAP1 GAP inh	pPAFAH inh	PAFAH1B3 inh	ARFGAP1 inhibitor	PAFAH2 inh	PAFAH1B2 FP inh	ARFGAP1 confirm	others
O=C1NC(=O)N(Cc2ccccc2)C(=O)/C1=C\c1ccco1	9	20	8	-10	11	7	·
CC1CC(C)CN(C(=O)COC(=O)c2cn(C)c3ccccc23)C1 (stereo not given)	18	1	-1	42*	4	13	49*
CCOP(=S)(OCC)SCSP(=S)(OCC)OCC	-5	·	14	-3	1	0	·
O=Cc1cn(Cc2ccc(F)cc2)c2ccccc12	25*	3	9	15	-4	0	·	ASAP1 GAP conf=2
CCCCn1c(C)c(C(=O)OCC)c2c(CN3CCOCC3)c(O)ccc21	-10	4	-1	-4	-8	10	·
CCC(C)NC(=O)c1c(N)n(CCCOC)c2nc3ccccc3nc12 (stereo not given)	27*	18	62*	-16	9	18	·	PAFAH1B3 conf FP=19;ASAP1 GAP conf=15
Cc1ccc(Cn2cc(C=O)c3ccccc32)cc1	0	2	3	-4	3	9	·
COc1ccc(Oc2c(C)oc3cc(OC(=O)N(C)C)ccc3c2=O)cc1	0	2	1	2	2	1	·
O=C1N(CN2CCOCC2)c2ccccc2C1(O)c1c[nH]c2ccccc12 (stereo not given)	-4	-3	0	-10	-8	3	·
O=C(O)CCCc1ccc(N(CCCl)CCCl)cc1	1	1	-9	-13	-4	6	·
O=c1[nH]c(=O)n(Cc2ccc(F)cc2)c(O)c1C=NCCCn1ccnc1	12	7	2	0	5	5	·
C=CCOC(=O)N1Cc2ccccc2-n2nncc2C1	2	·	·	15	·	·	·
COCCNC(=O)c1ccc(N2CC3CC(C2)c2cccc(=O)n2C3)c([N+](=O)[O-])c1 (stereo not given)	7	0	-2	35*	-3	3	3
CC[N+](C)(CC)CCCCOc1ccc2c(c1)C(=O)c1cc(OCCCC[N+](C)(CC)CC)ccc1-2	0	-3	9	26*	4	4	14
COc1ccccc1Oc1c(C)oc2cc(OC(=O)N(C)C)ccc2c1=O	-11	4	-1	27*	-4	2	2
CCc1c(C(=O)NN2C(=O)C3C4CCC(O4)C3C2=O)csc1C (stereo not given)	26*	4	11	-4	5	6	·	ASAP1 GAP conf=-1
NCCc1ccc(O)cc1	4	4	6	29*	6	-2	2
CS(=O)(=O)NNP(=O)(NNS(C)(=O)=O)NC(=O)c1ccccc1	1	2	0	2	2	-5	·
COCCCn1c(N)c(C(=O)Nc2sc3c(c2C(=O)OC)CCCC3)c2nc3ccccc3nc21	29*	-1	-4	27*	-7	6	2	ASAP1 GAP conf=-3
COC(=O)C1=C(c2cccc(OC)c2OC)C[C@@H]2CC[C@H]1N2C(=O)N1CCCCC1	7	1	4	10	-5	3	·
COC(=O)C1C(c2ccc(I)cc2)CC2CCC1N2C (stereo not given)	26*	·	·	11	·	·	·	ASAP1 GAP conf=5
O=C(c1ccc2c(c1)OCO2)N1CCC2(CC1)OCCO2	2	2	2	10	1	-2	·
O=C1C=C(N2CC2)c2ccccc2C1=O	31*	·	·	-6	·	·	·	ASAP1 GAP conf=-6
CCCOc1ccc(C(C)=O)cc1Cc1c(O)[nH]c(=S)[nH]c1=O	2	-2	6	26*	-5	5	2
COc1cccc(CN2CCCCC2c2cccnc2)c1 (stereo not given)	-11	2	6	25*	-4	1	2
COC(=O)C(=O)N1CC2(C)CNCC(C)(C1)C2=O	-4	-1	6	11	9	3	·
O=C(CCc1ccccc1)N1Cc2cc(N3CCCCC3)ccc2-n2nncc2C1	-10	·	·	25*	·	·	3
CCOc1ccc(C(C)=O)cc1Cc1c(O)[nH]c(=S)[nH]c1=O	20	·	4	6	0	1	·

Screening results from PubChem.
